Experimental data gathered from unrelated publications.
Lines come from different studies, so protocols differ.
Organism: Bacillus subtilis
Effect on: microbial growth

SMILES | test | test system | conditions | MIC
CNC(=O)c1cc(Oc2ccc(NC(=O)Nc3ccc(Cl)c(C(F)(F)F)c3)cc2)ccn1 | – | 168 | – | 5 µM
O=C(O)c1ccc(-n2cc(/C=N/N(c3ccccc3)c3ccccc3)c(-c3cccc(F)c3)n2)cc1 | – | ATCC6623 | – | 1.56 µg/mL
Clc1ccc(NCc2ccc(Oc3ccccn3)cc2)cc1 | – | – | – | > 6.2 µg/mL
O=C(O)c1ccc(-n2cc(/C=N/Nc3cccc(Cl)c3)c(-c3cccc(F)c3)n2)cc1 | – | ATCC6623 | – | 12.5 µg/mL
O=C(O)c1cn(C2CC2)c2cc(N3CCNCC3)c(F)cc2c1=O | broth dilution | ATCC6633 | – | 0.03 µg/mL
Brc1ccc(NCc2ccc(Oc3ccccn3)cc2)cc1 | – | – | – | > 3.1 µg/mL
O=C(O)c1ccc(-n2cc(/C=N/Nc3cccc(Cl)c3F)c(-c3ccc(F)cc3)n2)cc1 | – | ATCC6623 | – | 3.12 µg/mL
CC1CCN(CCCN2/C(=C/c3cc[n+](C)c4ccccc34)Sc3ccccc32)CC1.[I-] | broth dilution | 168 | – | 4 µg/mL
CCCCCCCC[P+](/C=C(/c1ccccc1)c1cc(Cl)ccc1O)(CCCCCCCC)CCCCCCCC | – | – | 21 h | > 80 µM
CN[C@H](CC(C)C)C(=O)N[C@H]1C(=O)N[C@@H](CC(N)=O)C(=O)N[C@H]2C(=O)N[C@H]3C(=O)N[C@H](C(=O)N[C@H](C(=O)O)c4cc(O)cc(O)c4-c4cc3ccc4O)[C@H](O)c3ccc(c(Cl)c3)Oc3cc2cc(c3O[C@@H]2O[C@H](CO)[C@@H](O)[C@H](O)[C@H]2O[C@H]2C[C@](C)(N)[C@H](O)[C@H](C)O2)Oc2ccc(cc2Cl)[C@H]1O | – | ATCC6623 | – | 0.39 µg/mL
O=C(O)CN1C(=O)/C(=C/c2ccc(-c3ccc(N(c4ccccc4)c4ccccc4)cc3)c3ccccc23)SC1=S | broth dilution | ATCC6633 | – | 500 µg/mL
CCCCC[P+](/C=C(/c1ccccc1)c1cc(Cl)ccc1O)(CCCCC)CCCCC | – | – | 21 h | ~2 µM
C[n+]1c(/C=C/c2c[nH]c3ccccc23)cc(/C=C2\Sc3ccccc3N2CCCN2CCOCC2)c2ccccc21.[I-] | broth dilution | 168 | – | 8 µg/mL
CCCCCC[P+](/C=C(/c1ccccc1)c1cc(Cl)ccc1OC)(CCCCCC)CCCCCC | – | – | 21 h | 2 µM
Cc1cc(/C=C2\Sc3ccccc3N2CCCN2CCC(C)CC2)c2ccccc2[n+]1C.[I-] | broth dilution | 168 | – | 1 µg/mL
O=C(O)CN1C(=O)/C(=C/c2c3ccccc3c(-c3ccc(N(c4ccccc4)c4ccccc4)cc3)c3ccccc23)NC1=S | broth dilution | ATCC6633 | – | > 1000 µg/mL
Clc1cccc(NCc2ccc(Oc3ccccn3)cc2)c1 | – | – | – | 1.8 µg/mL
CCCCCCCCCCCCOC(=O)c1cc(O)c(O)c(O)c1 | broth dilution | ATCC6633 | – | 25 to 50 µM
CC1=NN(CNc2ccccn2)C(=O)C1=NNn1c(-c2ccccc2)nc2ccccc2c1=O | broth dilution | – | 24 h | 55.2 µM
CN(C)[C@@H]1C(O)=C(C(N)=O)C(=O)[C@@]2(O)C(O)=C3C(=O)c4c(O)cccc4[C@@](C)(O)[C@H]3C[C@@H]12 | – | ATCC6633 | – | 2 µg/mL
C/C=C(\C)c1cc(OC(=O)c2c(C)c(Cl)c(O)c(Cl)c2O)c(C)c(O)c1C(=O)O | broth dilution | BS01 | – | 64 µg/mL
CC1=NN(CNC(=O)c2ccccc2)C(=O)C1=NNn1c(-c2ccccc2)nc2ccccc2c1=O | broth dilution | – | 24 h | 51.9 µM
C/C=C(\C)c1cc(OC(=O)c2c(O)c(C)c(O)c(Cl)c2/C(C)=C/C)c(C)c(O)c1C(=O)O | broth dilution | BS01 | – | 32 µg/mL

SMILES | test | test system | conditions | MIC
CC1(C)CCC(C)(C)c2cc(C(=O)Nc3ccc(C(=O)O)cc3)ccc21 | broth dilution | – | 24 h | 50 to 100 µM
O=C(O)c1cc(O)c(O)c(OC(=O)c2cc(O)c(O)c(O)c2)c1 | broth dilution | ATCC6633 | – | > 200 µM
COc1ccc(NCc2ccc(Oc3ccccn3)cc2)cc1 | – | – | – | > 6.24 µg/mL
CC1=NN(CNc2ccccc2[N+](=O)[O-])C(=O)C1=NNn1c(-c2ccccc2)nc2ccccc2c1=O | broth dilution | – | 24 h | 50.4 µM
CC1(C)S[C@@H]2[C@H](NC(=O)[C@H](N)c3ccccc3)C(=O)N2[C@H]1C(=O)O | broth dilution | 168 | – | 32 µg/mL
O=C1NC(=S)S/C1=C\c1c2ccccc2c(-c2ccc(N(c3ccccc3)c3ccccc3)cc2)c2ccccc12 | broth dilution | ATCC6633 | – | > 1000 µg/mL
Fc1ccc(NCc2ccc(Oc3ccccn3)cc2)cc1 | – | – | – | 1.6 µg/mL
COc1cc(O)c2c(c1)/C=C/C[C@H](O)[C@H](O)C(=O)/C=C/C[C@H](C)OC2=O | – | – | – | > 500 µg/mL
O=C(O)c1cn(C2CC2)c2cc(N3CCNCC3)c(F)cc2c1=O | – | – | – | 1.6 µg/mL
O=C(O)c1ccc(-n2cc(/C=N/Nc3ccc(F)cc3)c(-c3ccc(F)cc3)n2)cc1 | – | ATCC6623 | – | 25 µg/mL
CCCCCC[P+](/C=C(/c1ccccc1)c1cc(Cl)ccc1O)(CCCCCC)CCCCCC | – | – | 21 h | 2 µM
O=C1NC(=S)N/C1=C\c1c2ccccc2c(-c2ccc(N(c3ccccc3)c3ccccc3)cc2)c2ccccc12 | broth dilution | ATCC6633 | – | > 1000 µg/mL
C[n+]1ccc(/C=C2\Sc3ccccc3N2CCCN2CCCCC2)c2ccccc21.[I-] | broth dilution | 168 | – | 16 µg/mL
CN[C@H](CC(C)C)C(=O)N[C@H]1C(=O)N[C@@H](CC(N)=O)C(=O)N[C@H]2C(=O)N[C@H]3C(=O)N[C@H](C(=O)N[C@H](C(=O)O)c4cc(O)cc(O)c4-c4cc3ccc4O)[C@H](O)c3ccc(c(Cl)c3)Oc3cc2cc(c3O[C@@H]2O[C@H](CO)[C@@H](O)[C@H](O)[C@H]2O[C@H]2C[C@](C)(N)[C@H](O)[C@H](C)O2)Oc2ccc(cc2Cl)[C@H]1O | broth dilution | ATCC6633 | – | 0.24 µg/mL
O=C(O)c1ccc(-n2cc(/C=N/Nc3c(F)c(F)cc(F)c3F)c(-c3cccc(F)c3)n2)cc1 | – | ATCC6623 | – | 12.5 µg/mL
CCCC[P+](/C=C(/c1ccccc1)c1cc(Cl)ccc1OC)(CCCC)CCCC | – | – | 21 h | 1 µM
O=C(O)c1ccc(-n2cc(/C=N/Nc3cccc(Br)c3)c(-c3ccc(F)cc3)n2)cc1 | – | ATCC6623 | – | 12.5 µg/mL
COc1cccc(OC)c1C(=O)N[C@@H]1C(=O)N2[C@@H]1SC(C)(C)[C@@H]2C(=O)O | broth dilution | 168 | – | 0.625 µg/mL
O=C1NC(=S)N/C1=C\c1ccc(-c2ccc(N(c3ccccc3)c3ccccc3)cc2)cc1 | broth dilution | ATCC6633 | – | > 1000 µg/mL
Cc1ccc(NCc2ccc(Oc3ccccn3)cc2)cc1 | – | – | – | 1.8 µg/mL
O=C(O)c1ccc(-n2cc(/C=N/Nc3ccc(Br)cc3)c(-c3cccc(F)c3)n2)cc1 | – | ATCC6623 | – | 12.5 µg/mL
C[n+]1c(/C=C/c2ccc(O)cc2)cc(/C=C2\Sc3ccccc3N2CCCN2CCOCC2)c2ccccc21.[I-] | broth dilution | 168 | – | 4 µg/mL
C/C=C(\C)c1cc(O)c(C)c(OC(=O)c2c(C)c(Cl)c(O)c(Cl)c2O)c1 | broth dilution | BS01 | – | 2 µg/mL
